In the RNAGym collection of RNA variant scans (doi:10.1126/science.aae0568):
Variants at the floor of the assay were thinned out.

B1: tRNA (parent)
chain: GUUCCGUUGGCGUAAUGGUAACGCGUCUCCCUCCUAAGGAGAAGACUGCGGGUUCGAGUCCCGUACGGAACG

Variants of: B1
Assay: yeast fitness relative to wild type (ratio to wild type); higher = fitter; tRNA-Arg(CCU), competitive growth, 37 C, YPD
Procedure, shortened: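 The tRNA-Arg(CCU) gene variants were made by chemical synthesis with a 3% per-site mutation rate at 69 sites and inserted at the native genomic locus of Saccharomyces cerevisiae. After pooling, the strains were competed in YPD at 37°C for 24 hours in six parallel replicates. Gene amplicons from the start population and each end population were read by 100-nucleotide paired-end sequencing, and Darwinian fitness relative to wild type was taken from genotype frequency changes. Genotypes needed ≥ 100 starting reads, and estimates < 0.5 were set to 0.5.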

Variant | yeast fitness
G58C A65C | 0.867
G58A G67U | 0.804
U59C A65G | 0.938
U59C A65U | 0.96
G56A A57U C62G | ≤ 0.5
A57G C60U | 0.838
A57G C60G | 0.641
A57G C60A | 0.636
A57U C60G | 0.532
A57U C60A | 0.54
C55U C60U | 0.584
C62U G63A A70C | 0.583
C62A A70U | 0.858
U59G G67C | 0.659
G56A U64C | 1.01
C61A C62G | 0.619
G58A G63A A65C | 0.584
C55U | 0.721
C55U A69G | 0.802
C55U A69U | 0.684
C55U G58A G67A | 0.546
G56A G67C | 0.812
G56A G67A | 0.901
A57G C61G C62A | 0.633

Variant | yeast fitness
C62A G67A | 0.817
C62A G67C | 0.81
C62G A65G | 0.811
C62G A65C | 0.6
U59G A65C | 0.558
A57C C61U C66U A69C | ≤ 0.5
G56C A57G A69C | ≤ 0.5
C62G G63C A65U | ≤ 0.5
U59C C66U | 0.911
U59C C66G | 0.668
C61G U64C | 0.579
C61G U64G | 0.651
A57C G58C | 0.77
A57C G58A | 0.696
C61G A65U | 0.651
C61A G68C | 0.607
C61A G68U | 0.534
C60G A65G | 0.755
C60A C61G A65U | ≤ 0.5
C55U G58C A69U | 0.537
A57G G67A A70U | ≤ 0.5
G56C C61A | ≤ 0.5
C62G A70U | 0.637
C62G A70G | 0.752

Variant | yeast fitness
U59C A69C | 0.968
G56C G67A A70C | 0.527
C60A C62U | 0.624
G56C G68C | 0.716
C60A G63A | 0.584
C62U A70C | 0.91
C55U G63C | 0.567
A57U A69G A70C | ≤ 0.5
U59A A70U | 0.91
U59A A70G | 0.975
A57U A69U | 0.668
A57U A69C | 0.69
A57C C61U A70U | ≤ 0.5
U59C U64A | 0.677
U59C U64C | 0.92
C62A A69C | 0.78
C62A A69U | 0.652
C60U G67C | 0.828
C60U G67U | 0.678
A57U G68U | 0.769
A57U G68A | 0.658
A57C C61A G67A | 0.56
G58A U59C | 0.971
A57U G67A | 0.84

Variant | yeast fitness
C55U C62A | 0.627
G58A G63A | 0.954
G58A G63C | 0.784
U59C G68C | 0.765
C61A C66A | 0.627
C61A C66U | 0.691
C61U C62U | 0.748
C61U C62G | 0.718
C61U A69G | 0.878
G56C A70C | 0.813
G56A A65C A69C | ≤ 0.5
C61A A65G | 0.595
G56A G58C | 0.95
G56A G58A | 0.907
C61G A70C | 0.763
A57U U59A A69C | 0.654
U59G A65C C66A | ≤ 0.5
C60G A70U | 0.624
C60G A70C | 0.66
C60G A70G | 0.58
U59A G67C | 0.813
U59A U64A | 0.73
C55U A65G | 0.623
C55U A65C | 0.754

Variant | yeast fitness
C62A C66A | 0.51
G56A C66U | 1.1
C61U G63A | 0.874
G58C C60G | 0.683
A57G U64G | 0.841
A57G U64C | 0.979
A57G U64A | 0.755
G58C | 0.992
G58U | 1.04
G58A | 0.981
G58A C66G | 0.943
C62U A69G | 0.918
C62U A69C | 1.02
A57G G63A | 0.879
C55U C66G | 0.668
C55U C66G A70C | ≤ 0.5
U59A A69C | 0.914
C60U C62U A70C | 0.539
C61A C66U A69C | 0.601
A57C G67A | 0.504
A57C G67U | 0.516
C60G | 0.664
C60U | 0.779
C60A | 0.613

Variant | yeast fitness
G56A C61U C62G | ≤ 0.5
G56A A65G C66U | 0.763
C60U C61U U64G | 0.677
G58A A70C | 1.01
G58A A70G | 0.949
C61A A65G G68A | ≤ 0.5
A57U C62U | 0.617
A57U A70G | 0.753
C60G A69G | 0.597
A57G C66A | 0.652
A57G C66G | 0.783
A57U A65C | 0.865
G56C C66U | 0.699
G56C C66A | 0.567
C60G C61G | ≤ 0.5
C60G C61U | 0.626
A57G G68A | 0.944
A57G G68C | 0.857
G56A A65U G67A | ≤ 0.5
C55U G63A C66G | ≤ 0.5
U59A A65C | 0.892
G58C C62G A70U | 0.616
U59C C62U G68U | 0.609
G58A C61U | 1.03

Variant | yeast fitness
G56A C62U | 0.967
C61A A70U | 0.673
C61U G67C | 0.892
G56A G58C U64A A69G | 0.545
C60G G63A A65U C66U | ≤ 0.5
C55U C60A A65U | ≤ 0.5
C60U A65G | 0.86
C60U A65U | 0.816
C60U A65C | 0.764
A57C C62A C66A | ≤ 0.5
C62U | 0.994
C62A | 0.72
C62G | 0.924
C62A A65U C66U | ≤ 0.5
G58A C62A | 0.904
G58A C62U | 1.07
C61U A65C G67A G68A | ≤ 0.5
A57C G58C U59G C66U | 0.606
C61G G68A | 0.677
C61G G68U | 0.558
A57U G63A | 0.681
C61A U64C | 0.801
C60G C61U G63A | ≤ 0.5
